Measured values from ChEMBL document CHEMBL3792308, “Synthesis and Evaluation of 2,6-Modified Purine 2'-C-Methyl Ribonucleosides as Inhibitors of HCV Replication” (ACS Med Chem Lett, 2016).

Columns and labels:
[1] = Cytotoxicity against human CEM cells after 6 days by trypan blue exclusion assay; format: cell-based; conditions: CEM (CCRF-CEM) cells
Hepatitis C virus = experiment: Antiviral activity against HCV infected in HuH7 Clone B cells assessed as inhibition of viral replication after 5 days by RT-PCR method; format: functional, organism-based, Hepacivirus hominis; conditions: 120 h
Method in brief: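 Huh7 cells carrying a subgenomic HCV replicon; HCV RNA extracted and amplified to measure replication inhibition. Tested up to 10 μM, and EC50 and EC90 are reported.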

[2] = Cytotoxicity against human HuH7 cells infected with HCV assessed as reduction in cellular rRNA level after 96 hrs by qRT-PCR analysis; format: cell-based, Huh-7
Method in brief: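 Huh7 toxicity was read in the same wells as the replicon assay, by extracting and amplifying cellular rRNA alongside HCV RNA.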

[3] = Cytotoxicity against human PBMC after 6 days by trypan blue exclusion assay; format: cell-based; conditions: PBMC (peripheral blood mononuclear cells)
[4] = Cytotoxicity against African green monkey Vero cells after 3 days by hemocytometry; format: cell-based; conditions: chlorocebus sabaeus
[5] = Drug metabolism in human HuH7 cells assessed as nucleoside monophosphate derivative formation at 50 uM after 4 hrs by LC-MS/MS analysis; format: ADME, cell-based; conditions: huh-7, 4 h
Method in brief: (§1)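 Huh7 cells incubated with 50 μM compound for 4 h at 37 °C, then washed with phosphate-buffered saline. Intracellular metabolites extracted with 70% ice-cold methanol in water and identified by LC–MS/MS, with nucleoside mono-, di- and triphosphate levels quantified.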

[6] = Drug metabolism in human HuH7 cells assessed as nucleoside triphosphate derivative formation at 50 uM after 4 hrs by LC-MS/MS analysis; format: ADME, cell-based; conditions: huh-7, 4 h; method in brief: as §1
[7] = Drug metabolism in human HuH7 cells assessed as nucleoside diphosphate derivative formation at 50 uM after 4 hrs by LC-MS/MS analysis; format: ADME, cell-based; conditions: huh-7, 4 h; method in brief: as §1

Compound | CC50 at 144 h [1] | EC50 (Hepatitis C virus) | EC90 (Hepatitis C virus) | CC50 at 96 h [2] | CC50 at 144 h [3] | CC50 at 72 h [4] | Drug metabolism [5] | Drug metabolism [6] | Drug metabolism [7]
C=C(OCC)c1nc(N)nc2c1ncn2[C@@H]1O[C@H](COP(=O)(N[C@@H](C)C(=O)OCC)Oc2ccccc2)[C@@H](O)[C@@]1(C)O (stereo partly drawn) | > 100 µM | > 10 µM | > 10 µM | > 10 µM | > 100 µM | > 100 µM |  |  | 
CCOC(=O)[C@H](C)NP(=O)(OC[C@H]1O[C@@H](n2cnc3c(N)nc(NOC)nc32)[C@](C)(O)[C@@H]1O)Oc1ccccc1 (stereo partly drawn) | > 100 µM | > 10 µM | > 10 µM | > 10 µM | > 100 µM | 18 µM |  |  | 
C=C(OCC)c1nc(N)nc2c1ncn2[C@@H]1O[C@H](CO)[C@@H](O)[C@@]1(C)O | > 100 µM | > 10 µM | > 10 µM | > 10 µM | > 100 µM | > 100 µM |  |  | 
COc1nc(Cl)nc2c1ncn2[C@@H]1O[C@H](CO)[C@@H](O)[C@@]1(C)O | > 100 µM | > 10 µM | > 10 µM | > 10 µM | > 100 µM | > 100 µM |  |  | 
CCOC(=O)[C@H](C)NP(=O)(OC[C@H]1O[C@@H](n2cnc3c(OC)nc(O)nc32)[C@](C)(O)[C@@H]1O)Oc1ccccc1 (stereo partly drawn) | > 100 µM | > 10 µM | > 10 µM | > 10 µM | > 100 µM | > 100 µM |  |  | 
C[C@@]1(O)[C@H](O)[C@@H](CO)O[C@H]1n1cnc2c(N)nc(N=[N+]=[N-])nc21 | > 100 µM | > 10 µM | > 10 µM | > 10 µM | > 100 µM | > 100 µM |  |  | 
CONc1nc(N)nc2c1ncn2[C@@H]1O[C@H](CO)[C@@H](O)[C@@]1(C)O | > 100 µM | > 10 µM | > 10 µM | > 10 µM | > 100 µM | > 100 µM |  |  | 
C[C@@]1(O)[C@H](O)[C@@H](CO)O[C@H]1n1cnc2c(NO)nc(N)nc21 | > 100 µM | 0.3 µM | 5.5 µM | > 10 µM | > 100 µM | > 100 µM |  |  | 
CONc1nc(N)c2ncn([C@@H]3O[C@H](CO)[C@@H](O)[C@@]3(C)O)c2n1 | > 100 µM | > 10 µM | > 10 µM | > 10 µM | > 100 µM | > 100 µM |  |  | 
COc1nc(N)nc2c1ncn2[C@@H]1O[C@H](COP(=O)(N[C@@H](C)C(=O)OCC(C)(C)C)Oc2cccc3ccccc23)[C@@H](O)[C@@]1(C)O (stereo partly drawn) [BMS-986094] | 8 µM | 0.02 µM | 0.04 µM | 0.8 µM | 4.5 µM | 14 µM |  |  | 
CCOC(=O)[C@H](C)NP(=O)(OC[C@H]1O[C@@H](n2cnc3c(NOC)nc(N)nc32)[C@](C)(O)[C@@H]1O)Oc1ccccc1 (stereo partly drawn) | 32 µM | 0.3 µM | 1 µM | > 10 µM | > 100 µM | > 100 µM |  |  | 
CCOP(=O)(OCC)c1nc(N)nc2c1ncn2[C@@H]1O[C@H](CO)[C@@H](O)[C@@]1(C)O | > 100 µM | > 10 µM | > 10 µM | > 10 µM | > 100 µM | > 100 µM |  |  | 
CCOC(=O)[C@H](C)NP(=O)(OC[C@H]1O[C@@H](n2cnc3c(N)nc(O)nc32)[C@](C)(O)[C@@H]1O)Oc1ccccc1 (stereo partly drawn) | > 100 µM | > 10 µM | > 10 µM | > 10 µM | > 100 µM | > 100 µM |  |  | 
COc1nc(ONC(=O)OCc2ccccc2)nc2c1ncn2[C@@H]1O[C@H](CO)[C@@H](O)[C@@]1(C)O | > 100 µM | > 10 µM | > 10 µM | > 10 µM | > 100 µM | > 100 µM |  |  | 
CC(C)(CO)C(=O)SCCOP(=O)(NCc1ccccc1)OC[C@H]1O[C@@H](n2cnc3c(=O)[nH]c(N)nc32)[C@](C)(O)[C@@H]1O (stereo partly drawn) | > 100 µM | 0.3 µM | 0.9 µM | > 100 µM | > 100 µM | > 100 µM |  |  | 
CCOC(=O)[C@H](C)NP(=O)(OC[C@H]1O[C@@H](n2cnc3c(OC)nc(ONC(=O)OCc4ccccc4)nc32)[C@](C)(O)[C@@H]1O)Oc1ccccc1 (stereo partly drawn) | 24 µM | 4.1 µM | 9.2 µM | > 33 µM | > 100 µM | > 100 µM |  |  | 

Compound | CC50 at 144 h [1] | EC50 (Hepatitis C virus) | EC90 (Hepatitis C virus) | CC50 at 96 h [2] | CC50 at 144 h [3] | CC50 at 72 h [4] | Drug metabolism [5] | Drug metabolism [6] | Drug metabolism [7]
CCOC(=O)[C@H](C)NP(=O)(OC[C@H]1O[C@@H](n2cnc3c(OC)nc(Cl)nc32)[C@](C)(O)[C@@H]1O)Oc1ccccc1 (stereo partly drawn) | > 100 µM | 6.3 µM | 9.9 µM | > 10 µM | > 100 µM | > 100 µM |  |  | 
C[C@@]1(O)[C@H](O)[C@@H](CO)O[C@H]1n1cnc2c(N)nc(Cl)nc21 | > 100 µM | > 10 µM | > 10 µM | > 10 µM | > 100 µM | > 100 µM |  |  | 
CCOC(=O)[C@H](C)NP(=O)(OC[C@H]1O[C@@H](n2cnc3c(N)nc(ONC(=O)OCc4ccccc4)nc32)[C@](C)(O)[C@@H]1O)Oc1ccccc1 (stereo partly drawn) | > 100 µM | 4.8 µM | 10 µM | > 33 µM | > 100 µM | > 100 µM |  |  | 
C[C@@]1(O)[C@H](O)[C@@H](CO)O[C@H]1n1cnc2c(N)nc(O)nc21 | > 100 µM | > 10 µM | > 10 µM | > 10 µM | > 100 µM | > 100 µM |  |  | 
CCOC(=O)[C@H](C)NP(=O)(OC[C@H]1O[C@@H](n2cnc3c(N)nc(N=[N+]=[N-])nc32)[C@](C)(O)[C@@H]1O)Oc1ccccc1 (stereo partly drawn) | > 100 µM | 2.3 µM | 3 µM | > 10 µM | > 100 µM | > 100 µM | metabolite_detected | metabolite_detected | metabolite_detected
C[C@@]1(O)[C@H](O)[C@@H](CO)O[C@H]1n1cnc2c(N)nc(ONC(=O)OCc3ccccc3)nc21 | > 100 µM | > 10 µM | > 10 µM | > 10 µM | > 100 µM | > 100 µM |  |  | 
CCOC(=O)[C@H](C)NP(=O)(OC[C@H]1O[C@@H](n2cnc3c(OC)nc(OC)nc32)[C@](C)(O)[C@@H]1O)Oc1ccccc1 (stereo partly drawn) | > 100 µM | > 10 µM | > 10 µM | > 10 µM | > 100 µM | > 100 µM |  |  | 
CCOC(=O)[C@H](C)NP(=O)(OC[C@H]1O[C@@H](n2cnc3c(N)nc(Cl)nc32)[C@](C)(O)[C@@H]1O)Oc1ccccc1 (stereo partly drawn) | > 100 µM | 1.7 µM | 5.3 µM | > 10 µM | > 100 µM | > 100 µM |  |  | 
C[C@@]1(O)[C@H](O)[C@@H](CO)O[C@H]1n1cnc2c(ONC(=O)OCc3ccccc3)nc(N)nc21 | > 100 µM | 2.4 µM | 8 µM | > 10 µM | > 100 µM | > 100 µM |  |  | 
COc1nc(N)c2ncn([C@@H]3O[C@H](CO)[C@@H](O)[C@@]3(C)O)c2n1 | > 100 µM | > 10 µM | > 10 µM | > 10 µM | > 100 µM | > 100 µM |  |  | 
CCOC(=O)[C@H](C)NP(=O)(OC[C@H]1O[C@@H](n2cnc3c(P(=O)(OCC)OCC)nc(N)nc32)[C@](C)(O)[C@@H]1O)Oc1ccccc1 (stereo partly drawn) | > 100 µM | > 10 µM | > 10 µM | > 10 µM | > 100 µM | > 100 µM |  |  | 
COc1nc(OC)c2ncn([C@@H]3O[C@H](CO)[C@@H](O)[C@@]3(C)O)c2n1 | > 100 µM | > 10 µM | > 10 µM | > 10 µM | > 100 µM | > 100 µM |  |  | 
C[C@@]1(O)[C@H](O)[C@@H](CO)O[C@H]1n1cnc2c(N=[N+]=[N-])nc(N)nc21 | > 100 µM | > 10 µM | > 10 µM | > 10 µM | > 100 µM | > 100 µM |  |  | 
CCOC(=O)[C@H](C)NP(=O)(OC[C@H]1O[C@@H](n2cnc3c(N=[N+]=[N-])nc(N)nc32)[C@](C)(O)[C@@H]1O)Oc1ccccc1 (stereo partly drawn) | > 100 µM | 2.4 µM | 7.7 µM | > 10 µM | > 100 µM | > 100 µM |  |  | 
COc1nc(O)nc2c1ncn2[C@@H]1O[C@H](CO)[C@@H](O)[C@@]1(C)O | > 100 µM | > 10 µM | > 10 µM | > 10 µM | > 100 µM | > 100 µM |  |  | 
CCOC(=O)[C@H](C)NP(=O)(OC[C@H]1O[C@@H](n2cnc3c(N)nc(OC)nc32)[C@](C)(O)[C@@H]1O)Oc1ccccc1 (stereo partly drawn) | > 100 µM | 1 µM | 2.8 µM | > 10 µM | > 100 µM | > 100 µM | metabolite_detected | metabolite_detected | metabolite_detected
